Experimental data from PMC8486219 (Cancer Science, 2021).

Experiments:
MDA‐MB‐231 cells = assay: Real-time cell migration assay; assay type: cell-based, human; conditions: 2 h pretreatment, 1 µM TH1902 or 2 µM docetaxel, monitored 12 h
Outline: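 MDA-MB-231 cells were transfected 24 h with scrambled or SORT1 siRNA, then pretreated 2 h with or without compound. Cells (25 000/well) were seeded serum-free into xCELLigence CIM plates (8 µm pores, underside gelatin-coated 0.15%, 1 h, 37°C), with serum-free medium below. After 30 min adhesion, impedance (Cell Index) was read hourly for 12 h. Duplicate wells, two experiments; one-way ANOVA with Dunnett at 10 h.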

MDA‐MB‐231‐Luc xenograft = assay: MDA-MB-231-Luc xenograft, intraperitoneal treatment; assay type: in vivo, mouse; conditions: i.p. docetaxel 15 mg/kg/wk (MTD), five cycles, CD-1 nude mice, bioluminescence
Outline: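 MDA-MB-231-Luc cells (5 × 10^6 in HBSS) were injected s.c. into the right flank of female CD-1 nude mice under isoflurane. At ~100 mm3, mice received weekly i.p. vehicle, docetaxel 15 mg/kg, or test compound 50 mg/kg for five cycles. Tumor bioluminescence was monitored and expressed relative to each mouse's day-0 post-treatment value, as mean ± SEM (six mice/group).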

MDA‐MB‐231 xenograft = assay: MDA-MB-231 xenograft, intravenous treatment; assay type: in vivo, mouse
[1] = Preliminary pharmacokinetics after i.v. bolus; assay type: in vivo, mouse; conditions: CD-1 mice, single i.v. bolus TH1902 50 mg/kg
PD‐L1‐positive TNBC = conditions: phase 1b trial of 32 patients with PD-L1-positive TNBC; cited from earlier work

## CC(=O)O[C@@]12CO[C@@H]1C[C@H](O)[C@@]1(C)C(=O)[C@H](O)C3=C(C)[C@@H](OC(=O)[C@H](O)[C@@H](NC(=O)OC(C)(C)C)c4ccccc4)C[C@@](O)([C@@H](OC(=O)c4ccccc4)[C@H]21)C3(C)C [docetaxel]
MDA‐MB‐231 cells
  Effect on cell migration (in words): inhibit cell migration
MDA‐MB‐231‐Luc xenograft
  Start of tumor relapse: 46 days
MDA‐MB‐231 xenograft; i.v. docetaxel 3.75 mg/kg or TH1902 8.75 mg/kg, n = 6 mice/group
  Tumor growth at a quarter of the MTD (in words): unaffected
MDA‐MB‐231 xenograft; i.v. docetaxel 15 mg/kg/wk (MTD), three injections, n = 5 mice/group
  Restart of tumor growth: 50 days
[1]
  free docetaxel exposure, fold lower than TH1902-associated docetaxel in plasma: approximately 37 fold
[1]; plasma, UPLC/MS
  AUC of free (released) docetaxel after TH1902 dosing: 15.5 µM·h
  Cmax of free (released) docetaxel after TH1902 dosing: 7 µM

## Pembrolizumab: monoclonal anti‐PD‐1 antibody
PD‐L1‐positive TNBC
  response rate: 18.5%
